Data reported in publication PMC2821697 (Bioorganic & medicinal chemistry, 2009).

What was measured:
[1] = tested on: MDA-MB-231 (estrogen receptor negative breast cancer); assay: Cell growth inhibition assay; assay type: cell-based; conditions: Homo sapiens, MDA-MB-231, 72 h, read-out: ED50 against MDA-MB-231
Summary of the method: (§1)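 Trypsinized cells were seeded in 96-well plates, then exposed 72 h to test compound from DMSO-diluted stock. Cells were TCA-fixed, stained with 0.4% SRB for 10 min, and dye solubilized in trizma base; A515. ED50 is the concentration halving net protein increase, mean ± SEM of ≥2 independent determinations.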

A549 (human lung cancer) = assay: Cell growth inhibition assay; assay type: cell-based; conditions: A549, 72 h, read-out: ED50 against A549
Summary of the method: as §1

DU145 (prostate cancer) = assay: Cell growth inhibition assay; assay type: cell-based; conditions: Homo sapiens, DU-145, 72 h, read-out: ED50 against DU145
[2] = tested on: KB (nasopharyngeal carcinoma); assay: Cell growth inhibition assay; assay type: cell-based; conditions: Homo sapiens, 72 h, read-out: ED50 against KB
Summary of the method: as §1

[3] = tested on: SK-BR-3 (HER2 over-expressing breast cancer); assay: Cell growth inhibition assay; assay type: cell-based, human; conditions: for ED50 against SK-BR-3: mean ED50+SEM, 2 or more independent tests, SRB, 72 h; for cancer cell line selectivity: fold more potent against SK-BR-3 compared with other cancer cell lines tested: SK-BR-3 versus six additional tested cancer cell lines
Summary of the method: as §1

[4] = tested on: SK-BR-3 breast cancer cell line; assay: MTT assay, SK-BR-3; assay type: cell-based, human; conditions: 72 h, single experiment
[5] = tested on: 184A1 normal breast cell line; assay: MTT assay, 184A1 normal breast cell line; assay type: cell-based; conditions: 72 h, single experiment
Summary of the method: (§2)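 184A1 and MCF10A were from ATCC. Cells were seeded at 5000/well in the recommended growth medium and incubated overnight. Test compound dissolved in DMSO was then added, followed by 72 h at 37 °C, 5% CO2. MTT reagent was added for 2 h, and formazan was read at OD 570. Data are mean and standard deviation of replicates from a single experiment.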

[6] = tested on: MCF10A normal breast cell line; assay: MTT assay, MCF10A normal breast cell line; assay type: cell-based; conditions: 72 h, single experiment
Summary of the method: as §2

| IC50 [2] [µM] | SMILES | ED50 against SK-BR-3 [3] [µM] | cancer cell line selectivity: fold more potent against SK-BR-3 compared with other cancer cell lines tested [3] | further results |
| --- | --- | --- | --- | --- |
| > 37.9 | Cc1cccc2c1ccc1c3occ(C)c3c(=O)oc21 [Compound 1, Neo-tanshinlactone] |  |  | IC50 [1]: 37.9 ± 1.4 µM; IC50 (A549 (human lung cancer)): 54.2 ± 3.4 µM; IC50 (DU145 (prostate cancer)): 58.3 ± 2 µM |
|  | Cc1cccc(-c2cc3occ(C)c3c(=O)o2)c1 [Compound 10, 3-Methyl-6-m-tolyl-4H-furo[3,2-c]pyran-4-one] | 1.50 ± 0.04 |  |  |
| > 78.1 | COc1cccc(-c2cc3occ(C)c3c(=O)o2)c1 [Compound 11, 6-(3-Methoxyphenyl)-3-methyl-4H-furo[3,2-c]pyran-4-one] |  |  |  |
|  | CCOc1cccc(-c2cc3occ(C)c3c(=O)o2)c1 [Compound 12, 6-(3-Ethoxyphenyl)-3-methyl-4H-furo[3,2-c]pyran-4-one] | 0.67 ± 0.03 |  |  |
| > 69.9 | COc1cc(OC)cc(-c2cc3occ(C)c3c(=O)o2)c1 [Compound 25, 6-(3,5-Dimethoxyphenyl)-3-methyl-4H-furo[3,2-c]pyran-4-one] | 0.28 ± 0.01 | 100- to 250 fold | potency against SK-BR-3 relative to 1 ([3]; ED50 compared with neo-tanshinlactone (1)): approximately threefold; interpolated ED50 against SK-BR-3 [4]: 1.0 µM; interpolated ED50 against 184A1 [5]: 16.8 µM; interpolated ED50 against MCF10A [6]: > 35.0 µM |
| > 63.3 | COc1cc(-c2cc3occ(C)c3c(=O)o2)cc(OC)c1OC [Compound 27, 3-Methyl-6-(3,4,5-trimethoxyphenyl)-4H-furo[3,2-c]pyran-4-one] | 0.44 ± 0.01 | 100- to 250 fold |  |
